Measured values reported in ChEMBL document CHEMBL3232716, “Tailoring cytotoxicity of antimicrobial peptidomimetics with high activity against multidrug-resistant Escherichia coli” (J Med Chem, 2014).
In brackets after ≈: the same amount, converted by molar mass. Square brackets hold non-standard residues; d marks the D form. Peptide text beside a SMILES is read from it. hArg = N=C(N)NCCCC[C@H](N)C(=O)O; Nphe = O=C(O)CNCc1ccccc1

Columns and labels:
[1] = system: HepG2; test: Cytotoxicity against human HepG2 cells after 1 hr by MTS/PMS assay; type: cell-based; conditions: HepG2, 1 h
Procedure, shortened: (§1)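 Monolayers (passage 4–10) grown ~21–25 h to ~90% confluence. Seeding per well: HeLa 8000, HepG2 23 000, NIH 3T3 22 000, IEC-6 16 000, Caco-2 25 000. Cells washed with HBSS/10 mM Hepes pH 7.4 and exposed 1 h at 37 °C, 50 rpm, to compound 0–2000 μM in culture medium. MTS 240 μg/mL/PMS 2.4 μg/mL for 1.5–4 h, A492. Viability referenced to SDS and untreated controls; IC50 from one biological replicate in triplicate.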

[2] = Cytotoxicity against rat IEC-6 cells after 1 hr by MTS/PMS assay; type: cell-based; conditions: IEC-6, 1 h; procedure, shortened: as §1
[3] = system: Escherichia coli; test: Antibacterial activity against NDM-1 producing Escherichia coli clinical isolate 74859898 after 18 hrs by microdilution broth method; type: functional; conditions: clinical isolate 74859898, 18 h
[4] = system: HeLa; test: Cytotoxicity against human HeLa cells after 1 hr by MTS/PMS assay; type: cell-based; procedure, shortened: as §1
[5] = system: Acinetobacter baumannii; test: Antibacterial activity against multidrug-resistant Acinetobacter baumannii clinical isolate E2-1228625 after 18 hrs by microdilution broth method; type: functional; conditions: clinical isolate E2-1228625, 18 h
[6] = Binding affinity to synthetic POPC/POPG liposomal membrane at 20 uM by circular dichroism analysis; type: physicochemical; conditions: artificial membrane
Procedure, shortened: (§2)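 CD spectra recorded with 20 μM test compound and 2 mM liposomes in 10 mM Tris buffer, pH 7.5. Liposomes were roughly 100 nm: POPC/POPG 7:3 (bacterial model) or POPC/POPG/cholesterol 5:3:2 (mammalian model). Lipid concentration was standardized by enzymatic phospholipid colorimetric assay.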

[7] = system: Caco-2; test: Cytotoxicity against human Caco2 cells after 1 hr by MTS/PMS assay; type: cell-based; conditions: Caco-2, 1 h; procedure, shortened: as §1
[8] = system: HUVEC; test: Cytotoxicity against HUVEC after 1 hr by MTS/PMS assay; type: cell-based; conditions: Homo sapiens
Procedure, shortened: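 HUVEC seeded at 15 000 cells/well on collagen-coated wells (0.6 μg/cm2), passage 4–10, grown to ~90% confluence over 21–25 h. Cells exposed to compound (0–2000 μM) in F-12K medium for 1 h at 37 °C. MTS 240 μg/mL with PMS 9.6 μg/mL in HBSS for 1.5–4 h, then A492. Viability referenced to 0.2% SDS and untreated cells; IC50 reported.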

[9] = system: Enterococcus faecium; test: Antibacterial activity against vancomycin-resistant Enterococcus faecium ATCC 700221 after 18 hrs by microdilution broth method; conditions: ATCC 700221, 18 h
[10] = system: Escherichia coli; test: Antibacterial activity against Escherichia coli ATCC 25922 after 18 hrs by microdilution broth method; type: functional; conditions: ATCC 25922, 18 h
Procedure, shortened: (§3)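 CLSI broth microdilution. […] Incubated 35 °C in ambient air for 18 h. MIC taken as the lowest concentration with no visible growth versus the compound-free control. Reported as median and range of three independent biological replicates run on separate days.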

[11] = system: Staphylococcus aureus; test: Antibacterial activity against methicillin-resistant Staphylococcus aureus ATCC 33591 after 18 hrs by microdilution broth method; type: functional; conditions: ATCC 33591, 18 h; procedure, shortened: as §3
[12] = system: Escherichia coli; test: Antibacterial activity against extended-spectrum beta-lactamase producing multidrug-resistant and colistin-susceptible Escherichia coli CTX-M-15 clinical isolate Aar 11 after 18 hrs by microdilution broth method; type: functional; conditions: CTX-M-15, 18 h
[13] = Cytotoxicity against mouse NIH/3T3 cells after 1 hr by MTS/PMS assay; type: cell-based; conditions: NIH3T3, 1 h; procedure, shortened: as §1
[14] = Binding affinity to cholesterol containing synthetic POPC/POPG liposomal membrane at 20 uM by circular dichroism analysis; type: physicochemical; conditions: artificial membrane; procedure, shortened: as §2

Row | SMILES | IC50 [1] [µM] | IC50 [2] [µM] | MIC [3] [µM] | IC50 [4] [µM] | MIC [5] [µM] | Activity [6] | IC50 [7] [µM] | IC50 [8] [µM] | MIC [9] [µM] | MIC [10] [µM] | MIC [11] [µM] | MIC [12] [µM] | IC50 [13] [µM] | Activity [14]
1 | CC(=O)N[C@@H](CCCCN)C(=O)N(CC(=O)N[C@@H](CCCCNC(=N)N)C(=O)N(CC(=O)N[C@@H](CCCCN)C(=O)N(CC(=O)N[C@@H](CCCCNC(=N)N)C(=O)N(CC(=O)N[C@@H](CCCCN)C(=O)N(CC(=O)N[C@@H](CCCCNC(=N)N)C(=O)N(CC(=O)N[C@@H](CCCCN)C(=O)N(CC(N)=O)Cc1ccccc1)Cc1ccccc1)Cc1ccccc1)Cc1ccccc1)Cc1ccccc1)Cc1ccccc1)Cc1ccccc1 (Ac-K[Nphe][hArg][Nphe]K[Nphe][hArg][Nphe]K[Nphe][hArg][Nphe]K[Nphe]-NH2) | 378 | 319 | 1 (≈ 2.11 µg/mL) | 99 | 4 (≈ 8.45 µg/mL) | Not Active | > 1000 | 418 | 8 (≈ 16.9 µg/mL) | 1 (≈ 2.11 µg/mL) | 32 (≈ 67.6 µg/mL) | 1 (≈ 2.11 µg/mL) | 254 | Not Active
2 | CO/N=C(\C(=O)N[C@@H]1C(=O)N2C(C(=O)O)=C(COC(C)=O)CS[C@H]12)c1csc(N)n1 [CEFOTAXIME] | – | – | > 128 | – | > 128 | – | – | – | > 128 | < 0.125 | > 128 | > 128 | – | –
3 | CN[C@H](CC(C)C)C(=O)N[C@H]1C(=O)N[C@@H](CC(N)=O)C(=O)N[C@H]2C(=O)N[C@H]3C(=O)N[C@H](C(=O)N[C@H](C(=O)O)c4cc(O)cc(O)c4-c4cc3ccc4O)[C@H](O)c3ccc(c(Cl)c3)Oc3cc2cc(c3O[C@@H]2O[C@H](CO)[C@@H](O)[C@H](O)[C@H]2O[C@H]2C[C@](C)(N)[C@H](O)[C@H](C)O2)Oc2ccc(cc2Cl)[C@H]1O [VANCOMYCIN] | – | – | > 128 | – | > 128 | – | – | – | 128 (≈ 186 µg/mL) | > 128 | 0.5 (≈ 0.725 µg/mL) | > 128 | – | –
4 | CC(=O)N[C@@H](CCCCNC(=N)N)C(=O)N(CCC(=O)N[C@@H](CCCCN)C(=O)N(CCC(=O)N[C@@H](CCCCNC(=N)N)C(=O)N(CCC(=O)N[C@@H](CCCCN)C(=O)N(CCC(=O)N[C@@H](CCCCNC(=N)N)C(=O)N(CCC(N)=O)[C@@H](C)c1ccccc1)[C@@H](C)c1ccccc1)[C@@H](C)c1ccccc1)[C@@H](C)c1ccccc1)[C@@H](C)c1ccccc1 | 185 | 186 | 8 (≈ 13.6 µg/mL) | 136 | 64 (≈ 109 µg/mL) | Not Active | > 1000 | – | 64 (≈ 109 µg/mL) | 8 (≈ 13.6 µg/mL) | 16 (≈ 27.2 µg/mL) | 8 (≈ 13.6 µg/mL) | 237 | Not Active
5 | O=C(O)c1cn(C2CC2)c2cc(N3CCNCC3)c(F)cc2c1=O [CIPROFLOXACIN] | – | – | – | – | – | – | – | – | – | < 0.125 | 0.25 (≈ 0.0828 µg/mL) | – | – | –
6 | CC[C@H](C)[C@H](NC(=O)CN)C(=O)NCC(=O)N[C@@H](C)C(=O)N[C@H](C(=O)N[C@@H](CC(C)C)C(=O)N[C@@H](CCCCN)C(=O)N[C@H](C(=O)N[C@@H](CC(C)C)C(=O)N[C@H](C(=O)N[C@H](C(=O)NCC(=O)N[C@@H](CC(C)C)C(=O)N1CCC[C@H]1C(=O)N[C@@H](C)C(=O)N[C@@H](CC(C)C)C(=O)N[C@H](C(=O)N[C@@H](CO)C(=O)N[C@@H](Cc1c[nH]c2ccccc12)C(=O)N[C@H](C(=O)N[C@@H](CCCCN)C(=O)N[C@@H](CCCNC(=N)N)C(=O)N[C@@H](CCCCN)C(=O)N[C@@H](CCCNC(=N)N)C(=O)N[C@@H](CCC(N)=O)C(=O)N[C@@H](CCC(N)=O)C(N)=O)[C@@H](C)CC)[C@@H](C)CC)[C@@H](C)O)[C@@H](C)O)C(C)C)C(C)C [MELITTIN] | 2.5 | – | – | 1.9 | – | – | 4.5 | – | – | – | – | – | – | –
